Shown are actives, neighbours in structure and some others; about 2% of the full set was active somewhere.
HIF act: HIF pathway transcriptional activation; activation, % at 7.5 µM (by protocol); U2OS HRE-luciferase reporter, luminescence; normalized: DMSO 0%, desferrioxamine 100%; hit rate 0.32% among 300,000;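 active = mean activation of at least 10% of the iron chelator positive control signal, with at least half of replicates also reaching 10%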
NR2E3 ag-1: human photoreceptor-specific nuclear receptor agonism | Q9Y5X4 | CHO-S Gal4-NCOR/VP16-NR2E3 two-hybrid, luciferase | inhibition of corepressor binding, % at 3.98 µM | hit rate 0.35% among 360,000 | AID 602229;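 active = inhibition above the mean of all tested compounds plus 3 SD, cut at about 70% in these data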;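 also: 0% = DMSO with NR2E3 transfected cells and 100% = cells lacking NR2E3 construct; higher means lower luciferase signal from less NR2E3 corepressor binding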
Target sequence (Q9Y5X4 whole entry, looked up, the tested form may be a part): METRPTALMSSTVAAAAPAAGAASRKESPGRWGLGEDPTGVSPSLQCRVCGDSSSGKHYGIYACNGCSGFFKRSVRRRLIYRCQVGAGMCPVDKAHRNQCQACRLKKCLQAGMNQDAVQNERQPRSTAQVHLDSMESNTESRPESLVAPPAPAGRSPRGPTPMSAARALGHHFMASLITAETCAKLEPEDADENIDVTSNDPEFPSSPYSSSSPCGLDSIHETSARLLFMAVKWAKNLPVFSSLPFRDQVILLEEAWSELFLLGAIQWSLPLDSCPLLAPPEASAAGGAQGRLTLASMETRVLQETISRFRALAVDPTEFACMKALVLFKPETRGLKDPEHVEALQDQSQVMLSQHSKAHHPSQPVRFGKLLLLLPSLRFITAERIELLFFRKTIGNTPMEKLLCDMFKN
TROY NFkB inh: TROY signaling inhibition | Q293 LMP1-TROYcd NF-kB luciferase reporter, 4 h | inhibition, % at 10 µM | hit rate 0.98% among 360,000;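 active = compounds whose plate-normalised and pattern-corrected inhibition of the luciferase reporter signal at the single screening dose is 50% or more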
LMP1 NFkB inh: Epstein-Barr LMP1 NF-kappaB reporter inhibition | LMP1-induced NF-kappaB luciferase reporter cells, luminescence | inhibition, % at 12.5 µM | hit rate 0.69% among 350,000; in the data active = inhibition above about 41%;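 also: 0% = neutral control wells and 100% = reference inhibitor control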
NR2E3 ag-2: activates human photoreceptor nuclear receptor NR2E3. inhibition of corepressor binding, % at 4.78 µM. hit rate 0.12% among 320,000. GST-NR2E3/biotin-RetCOR TR-FRET, 1536-well. AID 2300. Q9Y5X4;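 active = percent inhibition above the cutoff of mean plus 3 SD of all tested compounds, set per screening campaign, cut at about 20% in these data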;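 also: 0% = DMSO wells and 100% = biotin wells as full block of FRET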
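Material – GST-tagged NR2E3 plus biotinylated RetCOR corepressor · Quantity – NR2E3 fusion 1.35 nM · Times – 5 h incubation at 4 °C · Medium – pH 7.5 Tris-based buffer · Technique – TR-FRET, Eu(K)-anti-GST donor, streptavidin-D2 acceptor, ex 340, em 617/671 nm · Benchmarks – high control biotin, low control 0.6% DMSO · Format – 1536-well plates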
The depositor's hits bear a star.

`CNC(=O)N(O)C1N(/N=C/c2c(F)cccc2Cl)C(=S)SC1(C)C` (stereo not drawn) gave HIF act -15, NR2E3 ag-1 -2, TROY NFkB inh 11, LMP1 NFkB inh 5 and NR2E3 ag-2 1.
Screening Fc1ccc2nc(Nc3nc4cc5c(cc4s3)OCCO5)sc2c1 returned HIF act 3, NR2E3 ag-1 -129, TROY NFkB inh 62*, LMP1 NFkB inh -34 and NR2E3 ag-2 2.
Cc1ccc(C)c(S(=O)(=O)N2CCN(CC(=O)N3CCc4ccccc4C3)CC2)c1 was read as HIF act 0, NR2E3 ag-1 -3, TROY NFkB inh 2, LMP1 NFkB inh 57* and NR2E3 ag-2 -3.
Screening CN(Cc1c(F)cccc1Cl)C(=O)c1cnc2ccccc2n1 returned HIF act 0, NR2E3 ag-1 -24, TROY NFkB inh -25, LMP1 NFkB inh -1 and NR2E3 ag-2 5.
For CC(C)NC(=O)C1(C)CCN1C(=O)c1cccc(F)c1 (stereo not drawn) the results were NR2E3 ag-1 0 and TROY NFkB inh -2.
For C=CCSc1nnc(CCCCCN2C(=O)c3cccc4cccc(c34)C2=O)o1 the results were HIF act 0, NR2E3 ag-1 -13, TROY NFkB inh 17, LMP1 NFkB inh 59* and NR2E3 ag-2 -1.
For CC(C)N1C(=O)S/C(=C/c2ccc(Sc3nc4ccccc4[nH]3)o2)C1=O the results were HIF act 0, NR2E3 ag-1 43, TROY NFkB inh 59*, LMP1 NFkB inh 26 and NR2E3 ag-2 5.
Screening CCc1ccc(C(=O)COC(=O)CNC(=O)C2CCCCC2)cc1 returned NR2E3 ag-1 3, TROY NFkB inh 76* and LMP1 NFkB inh -1.
For CCCCC(=O)NC(c1ccc(N(C)C)cc1)c1ccc2cccnc2c1O (stereo not drawn) the results were HIF act 89*, NR2E3 ag-1 4, TROY NFkB inh 6, LMP1 NFkB inh 34 and NR2E3 ag-2 7.
O=C1c2cccc(O)c2C(=O)c2c(O)cc(CO)cc21 was read as HIF act 0 and NR2E3 ag-2 4.
For NC(=O)c1cccc(-c2cnc(N)c(C(=O)c3cccnc3)n2)c1 the results were NR2E3 ag-1 -12, TROY NFkB inh 51* and LMP1 NFkB inh 17.
CC(C)Nc1nnc(SCC(=O)c2c(N)n(Cc3ccccc3)c(=O)n(C)c2=O)s1 was read as HIF act -1, NR2E3 ag-1 -2, TROY NFkB inh -15, LMP1 NFkB inh 64* and NR2E3 ag-2 -2.
N#CC1=C(N)SC(N)=C(C#N)C1c1cccc(Oc2ccccc2)c1 was read as HIF act 0, NR2E3 ag-1 30, TROY NFkB inh 62*, LMP1 NFkB inh -4 and NR2E3 ag-2 15.
`N/C(=N\OC(=O)c1ccccc1)c1ccncc1` gave HIF act 2, NR2E3 ag-1 -13, TROY NFkB inh -4, LMP1 NFkB inh -4 and NR2E3 ag-2 3.
For N/C(=N\OC(=O)c1cc(Cl)ccc1Cl)c1ccccn1 the results were HIF act -1, NR2E3 ag-1 -143, TROY NFkB inh 34, LMP1 NFkB inh 25 and NR2E3 ag-2 1.
Screening COc1ccc(-c2cc(C(=O)NCC3CCCO3)on2)cc1OC (stereo not drawn) returned HIF act 0, NR2E3 ag-1 -15, TROY NFkB inh 4, LMP1 NFkB inh 1 and NR2E3 ag-2 2.
Cc1ccc(C(=O)NNC(=O)CCCN2C(=O)/C(=C/c3ccccc3Cl)SC2=S)cc1 was read as HIF act -3, NR2E3 ag-1 -2, TROY NFkB inh 34, LMP1 NFkB inh 35 and NR2E3 ag-2 4.
`Cc1nc(C)c(C(=O)NCc2ccc(Cl)cc2)o1` gave HIF act 1, NR2E3 ag-1 4, TROY NFkB inh -14, LMP1 NFkB inh 11 and NR2E3 ag-2 6.
Cc1ccc(S(=O)(=O)NC(=O)C2(C)CCN2C(=O)c2ccc(C(F)(F)F)nc2C)cc1 (stereo not drawn) was read as NR2E3 ag-1 -25 and TROY NFkB inh 2.
Screening Cc1ccccc1CN1CCc2cc([N+](=O)[O-])ccc21 returned HIF act 3, NR2E3 ag-1 7, TROY NFkB inh -18, LMP1 NFkB inh 2 and NR2E3 ag-2 2.
O=S(=O)(Nc1cc(Sc2ncn[nH]2)c(O)c2ccccc12)c1ccccc1 was read as NR2E3 ag-1 103*, TROY NFkB inh 62* and LMP1 NFkB inh 1.
`CCCc1nnc(NC(=O)c2nc(S(=O)(=O)Cc3cccc(C)c3)ncc2Cl)s1` gave HIF act 0, NR2E3 ag-1 44, TROY NFkB inh 57*, LMP1 NFkB inh 9 and NR2E3 ag-2 2.
COc1ccc(CN2CCC[C@]3(N[C@H](c4ccc(C(F)(F)F)cc4)[C@@H]4C(=O)N(C)C(=O)[C@@H]43)C2=O)cc1 was read as NR2E3 ag-1 6, TROY NFkB inh 6 and LMP1 NFkB inh 3.
For O=C(Cn1nc(C(F)(F)F)c2c1CCC2)NC1CCCCC1 the results were HIF act 0, NR2E3 ag-1 -5, TROY NFkB inh -12, LMP1 NFkB inh 44* and NR2E3 ag-2 -2.
`COc1ccc(CCNC(=O)CSc2ccccc2)cc1OC` gave HIF act 0, NR2E3 ag-1 6, TROY NFkB inh -2, LMP1 NFkB inh 8 and NR2E3 ag-2 -1.
Screening CCCCNC(=O)c1ccccc1C(=O)NC1(C(=O)NCCCC)CCCC1 returned NR2E3 ag-1 -28, TROY NFkB inh 6 and LMP1 NFkB inh 1.
Screening Clc1ccc(-c2nc(-c3ccccn3)no2)cc1Cl returned HIF act 0, NR2E3 ag-1 -184, TROY NFkB inh 29, LMP1 NFkB inh 33 and NR2E3 ag-2 2.
CCCn1c(/C=N/Nc2nc3ccccc3[nH]2)nc2ccccc21 was read as NR2E3 ag-1 -74, TROY NFkB inh -104 and LMP1 NFkB inh 47*.
`CC12CCC(C(=O)C1)C1(C)CCCC(=O)C21` (stereo not drawn) gave NR2E3 ag-1 -7, TROY NFkB inh 5 and LMP1 NFkB inh -2.
Screening CCOc1ccc(OCCSc2nc3ccccc3[nH]2)cc1 returned HIF act 0, NR2E3 ag-1 10, TROY NFkB inh 14, LMP1 NFkB inh -2 and NR2E3 ag-2 1.
`CN1CCN(CC(=O)N2N=C(c3cccs3)CC2c2ccco2)CC1` (stereo not drawn) gave HIF act -3, NR2E3 ag-1 -9, TROY NFkB inh 2, LMP1 NFkB inh -11 and NR2E3 ag-2 0.
`Nc1ccccc1NC(=O)c1ccccc1` gave HIF act 25*, NR2E3 ag-1 -55, TROY NFkB inh -39, LMP1 NFkB inh 44* and NR2E3 ag-2 -2.
CC(C)(C)Nc1ncnc2c1cnn2-c1ccccc1 was read as HIF act 3, NR2E3 ag-1 -97, TROY NFkB inh 51*, LMP1 NFkB inh -24 and NR2E3 ag-2 3.
For O=C1C(Cl)=C(Nc2ccccc2)C(=O)c2ccccc21 the results were HIF act -7, NR2E3 ag-1 -32, TROY NFkB inh 70*, LMP1 NFkB inh 93* and NR2E3 ag-2 0.
